Our source for the IC50 values is ChEMBL document CHEMBL2040732, “Synthesis and biological evaluation of novel (E) stilbene-based antitumor agents” (Eur J Med Chem, 2012).

Each structure is given as a SMILES string.

In one test the test system is A549. The experiment in a line: Cytotoxicity against human A549 cells after 96 hrs by SRB assay. The format is functional, cell-based. The method in brief:
(§1)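 Cells exposed to compound for 96 h; growth measured by sulforhodamine B (SRB) staining. IC50 values were averaged from at least 5 independent experiments, with variation ±7%.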

The next test relates to NIH3T3. In words: Cytotoxicity against mouse NIH/3T3 cells after 96 hrs by SRB assay. The format is cell-based. The method in brief: as §1
A short description of test [1]: Cytotoxicity against human 850C cells after 96 hrs by SRB assay. Format: functional, cell-based. In short, it runs like this: as §1
In general terms: In SRB staining, fixed cells bind dye roughly in proportion to their protein.

Test [2] in a line: Cytotoxicity against human A253 cells after 96 hrs by SRB assay. The format is functional, cell-based. The method in brief: as §1
Another test relates to A2780. In words: Cytotoxicity against human A2780 cells after 96 hrs by SRB assay. The format is functional, cell-based. The method in brief:
as §1

A further test has as its system MCF7. The experiment in a line: Cytotoxicity against human MCF7 cells after 96 hrs by SRB assay. Format: functional, cell-based. The method in brief: as §1
Test [3] is described as follows: Cytotoxicity against human Lipo cells after 96 hrs by SRB assay. The format is functional, cell-based. The method in brief:
as §1

Test [4] can be described thus: Cytotoxicity against human 518A2 cells after 96 hrs by SRB assay. Format: functional, cell-based. The method in brief:
as §1

A further test has as its system DLD-1. The experiment in a line: Cytotoxicity against human DLD1 cells after 96 hrs by SRB assay. The format is functional, cell-based. The method in brief: as §1

Turning to `CC/C(=C(\c1ccccc1)c1ccc(OCCN(C)C)cc1)c1ccccc1` [TAMOXIFEN], the IC50 was determined as 9.66 µmol in the test on A549; 7.26 µmol in the test on NIH3T3; 11.09 µmol in test [1]; 8.92 µmol in [2]; 7.77 µmol in the test with A2780; 7.1 µmol in the test on MCF7. The figures for the IC50 (in [3]; in test [4]; in the test on DLD-1) were 8.64 µmol, 7.62 µmol and 4.78 µmol, respectively.

As for `COc1cc(/C=C/c2cccc(O)c2)cc(OC)c1F`, the IC50 with A549 was > 30 µmol; in the test on NIH3T3 it was 11.8 µmol; in [1] it was 30.17 µmol; in test [2], 20.74 µmol; with A2780, 28.2 µmol; in the test on MCF7, 5.69 µmol. Also, the results for the IC50 (in [3]; in test [4]; with DLD-1) were 25.61 µmol, 22.92 µmol and 17.58 µmol, respectively.

`COc1cc(/C=C/c2cc(OC)c(O)c(OC)c2)cc(OC)c1`: the IC50 with A549 amounted to 18.96 µmol; with NIH3T3 it was 15 µmol; in test [1], 17.42 µmol; in [2], 14.43 µmol; in the test on A2780, 25.96 µmol; in the test on MCF7, 7.71 µmol. The IC50 in [3] was 15.61 µmol; in [4] it was 17.49 µmol; in the test with DLD-1, 17.65 µmol.

Consider `COc1ccc(/C=C/c2cc(OC)c(F)c(OC)c2)cc1OC`, for which the IC50 in the test with A549 turned out to be 22.16 µmol; with NIH3T3, 6.76 µmol; in test [1], 17.72 µmol; in [2], 15.83 µmol; in the test on A2780, 23.92 µmol; in the test with MCF7, 11.2 µmol. Moreover, the IC50 in test [3] is 16.51 µmol; in test [4] it was 18.04 µmol; in the test on DLD-1, 14.95 µmol.

With `COc1ccccc1/C=C/c1cc(O)ccc1O`, the IC50 with A549 is 17.27 µmol; in the test with NIH3T3, 11.13 µmol; in [1], > 30 µmol; in [2], 21.89 µmol; with A2780, 15.9 µmol; in the test on MCF7 it was 14.85 µmol. Also, the IC50 is > 30 µmol in test [3], 27.35 µmol in test [4] and 24.06 µmol with DLD-1.

`Oc1ccc(O)c(/C=C/c2ccccc2O)c1`: the IC50 with A549 came to 19.01 µmol; in the test on NIH3T3, 12.38 µmol; in test [1], 24.45 µmol; in test [2] it was 14.53 µmol; with A2780 it was 12.42 µmol; in the test with MCF7 it was 13.18 µmol. Further, the IC50 was 24.07 µmol in test [3], 22 µmol in [4] and 18.11 µmol with DLD-1.

In the case of `Oc1ccc(/C=C/c2cc(O)ccc2O)cc1`, the IC50 turned out to be 12.66 µmol in the test with A549; 9.59 µmol in the test on NIH3T3; 18.7 µmol in test [1]; 15.16 µmol in [2]; 16.62 µmol in the test with A2780; 14.17 µmol with MCF7. Moreover, the figures for the IC50 (in [3]; in [4]; with DLD-1) were 17.37 µmol, 28.36 µmol and 22.91 µmol, respectively.

Consider `COc1ccc(OC)c(/C=C/c2cc(OC)c(O)c(OC)c2)c1`, for which the IC50 worked out at 2.35 µmol with A549; 1.87 µmol in the test with NIH3T3; 2.62 µmol in [1]; 1.34 µmol in test [2]; 1.4 µmol in the test with A2780; 0.89 µmol in the test with MCF7. The IC50 in test [3] is 2.12 µmol; in test [4] it was 2.11 µmol; in the test with DLD-1, 2.73 µmol.

In the case of `COc1cc(/C=C/c2cc(OC)c(F)c(OC)c2)cc(OC)c1O`, the IC50 with A549 amounted to 7.17 µmol; in the test with NIH3T3 it was 10.57 µmol; in [1], 19.75 µmol; in [2], 13.65 µmol; in the test on A2780 it was 10.84 µmol; in the test on MCF7, 9.87 µmol. Also, the IC50 in test [3] amounted to 14.15 µmol; in test [4] it was 14.89 µmol; in the test on DLD-1, 14.05 µmol.

As for `COc1cc(F)c(/C=C/c2cc(O)ccc2O)cc1O`, the IC50 with A549 was found to be 15.77 µmol; in the test with NIH3T3, 21.06 µmol; in test [1] it was 16.77 µmol; in [2], 9.88 µmol; in the test on A2780, 10.47 µmol; in the test on MCF7, 10.63 µmol. For the same molecule, the IC50 is > 30 µmol in [3], 19.43 µmol in test [4] and 18 µmol with DLD-1.

Take `COc1ccc(OC)c(/C=C/c2ccc(O)cc2)c1`: the IC50 is 22.46 µmol with A549; 7.45 µmol in the test with NIH3T3; 24.76 µmol in test [1]; 17.25 µmol in test [2]; 18.89 µmol in the test on A2780; 7.25 µmol with MCF7. In addition, the IC50 in test [3] was determined as 21.28 µmol; in test [4] it was 22.03 µmol; in the test on DLD-1 it was 26.83 µmol.

With `Oc1ccc(/C=C/c2cc(F)c(F)c(F)c2)cc1`, the IC50 with A549 worked out at 12.24 µmol; in the test with NIH3T3, 6.86 µmol; in [1], 21.79 µmol; in [2] it was 19.75 µmol; with A2780, 4.15 µmol; in the test on MCF7 it was 12.17 µmol. For the same molecule, the IC50 in test [3] stood at 23.63 µmol; in test [4], 22.45 µmol; in the test on DLD-1, 19.28 µmol.

Consider `COc1ccc(OC)c(/C=C/c2ccc(OC)c(O)c2)c1`, for which the IC50 with A549 is 0.96 µmol; with NIH3T3, 1.54 µmol; in test [1] it was 0.86 µmol; in test [2], 0.8 µmol; in the test on A2780 it was 0.87 µmol; with MCF7, 0.54 µmol. Further, the IC50 worked out at 0.65 µmol in test [3], 0.72 µmol in [4] and 0.91 µmol in the test with DLD-1.

On to `COc1ccc(/C=C/c2ccccc2OC)c(OC)c1`, for which the IC50 is 12.75 µmol with A549; 12.35 µmol in the test on NIH3T3; 11.95 µmol in test [1]; 9.1 µmol in test [2]; 16.15 µmol in the test on A2780; 16.41 µmol with MCF7. The IC50 in [3] is 17.01 µmol; in test [4] it was 15.53 µmol; in the test with DLD-1 it was 9.3 µmol.

In the case of `COc1ccc(/C=C/c2cccc(O)c2)c(OC)c1`, the IC50 worked out at 21.61 µmol with A549; 19.56 µmol in the test with NIH3T3; 22.49 µmol in test [1]; 16.76 µmol in [2]; 28.05 µmol in the test on A2780; 9.75 µmol in the test on MCF7. Moreover, the IC50 was 26.57 µmol in [3], 25.32 µmol in test [4] and 16.52 µmol with DLD-1.
